Bioassay records deposited in PubChem by Broad Institute.
The list is not random: actives were taken first. Their share in the collection is about 2.7%.
CaV13 ICDI inh – Primary screen for inhibitors of IQ motif and Ca2+-dependent inactivation inhibitor domain binding in CACNA1D, Förster resonance energy transfer in living cells, … | HEK cells, CFP/YFP FRET ICDI-IQ, plate reader, 10 min; percent FRET-ratio fall versus neutral wells | 340,000 tested, 0.098% active | inhibition, % at 12.3 µM;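 active means mean replicate inhibition of at least 30% and at least 1% of replicates passing that level; inconclusive means only one of the two criteria is met; inactive means neither criterion is met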;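 further: 0% = median of the neutral control wells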
AF4-AF9 inh – MLL-AF4/AF9 protein interaction inhibition; P42568; AlphaScreen, biotin-AF4 peptide binding to FLAG-AF9; inhibition, % at 10 µM; 350,000 tested, 0.47% active;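 active means every replicate reaching a set inhibition limit, whatever the replicate mean, cut at about 25% in these data; inconclusive means mean inhibition reaches that limit but some replicates miss it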;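 further: 0% = plate neutral control median and 100% = total signal loss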
S100A4 MyoIIA – blocks human S100A4 binding to myosin IIA peptide | 360,000 tested, 0.14% active | S100A4/TAMRA-MyoIIA peptide fluorescence polarization | inhibition, % at 10.7 µM | P26447;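 active means mean inhibition of at least 70% across replicates, with every replicate also reaching that level; inconclusive means mean inhibition reaches 70% but some replicates fall short; inactive means mean inhibition below 70%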
Target sequence (P26447 whole entry, looked up): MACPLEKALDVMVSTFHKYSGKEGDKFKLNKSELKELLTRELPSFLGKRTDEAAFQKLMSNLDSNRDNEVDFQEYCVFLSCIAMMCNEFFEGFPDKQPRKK
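Test system: S100A4 monomer protein. Medium: HEPES buffer with Ca2+, pH 7.2. Reagent: fluorescent myosin IIA peptide, 5 nM. Compound dosing: single-point compound testing. Timing: 5 min between mix addition and reading. Benchmarks: DMSO neutral and TFP positive wells.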
SIRT5 block – inhibitors of human sirtuin-5 desuccinylase; Q9NXA8; Purified SirT5, succinyl-peptide AMC, trypsin-coupled fluorescence; inhibition, % at 15 µM; 330,000 tested, 1.1% active; in the data active means inhibition above about 15%; inconclusive means no clear call, values can overlap the other calls
Target sequence (Q9NXA8 whole entry, looked up): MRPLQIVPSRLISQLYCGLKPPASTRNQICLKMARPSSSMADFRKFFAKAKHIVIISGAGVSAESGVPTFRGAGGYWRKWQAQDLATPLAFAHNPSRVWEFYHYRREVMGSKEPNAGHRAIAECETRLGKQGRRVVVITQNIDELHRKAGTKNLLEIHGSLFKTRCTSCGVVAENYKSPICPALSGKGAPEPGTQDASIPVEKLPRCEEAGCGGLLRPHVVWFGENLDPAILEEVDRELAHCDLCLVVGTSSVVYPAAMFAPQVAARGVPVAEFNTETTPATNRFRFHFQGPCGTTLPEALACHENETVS
DENV2 CPE rescue – DENV2-induced cell death inhibition; DENV2-infected cells, cytopathic effect rescue, plate reader; CPE inhibition, % at 9.99 µM; 350,000 tested, 1.7% active; in the data active means CPE inhibition above about 20%, passing the limit was not always enough; inconclusive means no clear call, values can overlap the other calls; tested in BHK-21 cells;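 further: 0% = median of neutral control wells and 100% = median of positive control wells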
Active calls of the source: *; ? = inconclusive; / = no result given; ! = not confirmed by another sample.

SMILES | CaV13 ICDI inh | AF4-AF9 inh | S100A4 MyoIIA | SIRT5 block | DENV2 CPE rescue
C[C@H]1CN([C@@H](C)CO)C(=O)c2cc(NC(=O)CCN3CCOCC3)ccc2O[C@H]1CN(C)C(=O)Nc1ccc2c(c1)OCO2 | / | -3 | -4 | 20* | 6
C[C@H]1CN([C@@H](C)CO)C(=O)c2cc(-c3cccc(C(=O)N(C)C)c3)cnc2O[C@@H]1CN(C)C | / | -3 | -13 | 1 | 0
CC1CCC(C(C)C)C(OC(=O)Cn2c(-c3ccccc3)[n+](C)c3ccccc32)C1 (configuration not stated) | -3 | 9 | 0 | 19*! | -14
CC=Cc1ccc2n(c1=O)C[C@@H]1[C@@H](CO)[C@H](C(=O)NCC(F)(F)F)[C@H]2N1C(C)=O (mixture of isomers) | / | 0 | 9 | -18 | 76*
CCCN(C)C[C@H]1OCCCC[C@@H](C)Oc2ccc(NC(=O)Cc3ccccc3)cc2C(=O)N([C@H](C)CO)C[C@H]1C | / | 3 | 11 | 11 | -2
O=C(C1CC1)N1CC(=O)N2[C@@H](CO)[C@@H](c3ccc(Br)cc3)[C@@H]2C1 | / | -2 | 19 | -5 | ?
Cc1ccccc1N1CC(C(=O)O)CC1=O (configuration not stated) | -3 | -1 | 2 | 29* | 3
O=C(c1cccnc1)N1CCCCN2[C@H](CO)[C@@H](c3ccc(C#Cc4ccccn4)cc3)[C@@H]2C1 | / | -10 | 16 | 31* | -1
O=C1CC[C@@H]2c3[nH]c4ccc(Br)cc4c3CCN12 | / | 3 | 11 | 2 | 4
O=C1O[C@@H](c2ccccc2)[C@@H](c2ccccc2)N2[C@@H](c3ccc(OCCO)cc3)[C@]3(C(=O)Nc4ccc(C#CCCO)cc43)[C@@H](C(=O)N3CCN(c4ncccn4)CC3)[C@H]12 | / | 1 | 8 | -4 | -10
COc1ccc(NC(=O)N(C)C[C@@H]2Oc3ccc(NC(=O)c4ccncc4)cc3CC(=O)N([C@@H](C)CO)C[C@@H]2C)cc1 | / | -2 | 6 | -1 | 28*
COCCOC(=O)N1C(=O)[C@@]2(c3cc(C#CC4(O)CCCCCC4)ccc31)[C@H](C(=O)N1CCN(c3ncccn3)CC1)[C@H]1C(=O)O[C@H](c3ccccc3)[C@H](c3ccccc3)N1[C@@H]2c1ccccc1OCCO | / | 0 | -12 | -1 | -6
O=C(C[C@H]1CC[C@H]2[C@@H](COC[C@H](O)CN2S(=O)(=O)c2cccc(Cl)c2)O1)N1CCOCC1 | / | -2 | -4 | 7 | 21*
COc1cc(N=Nc2ccc(Br)cc2)cc(C=O)c1O | -6 | 0 | 0 | 18* | 7
C[C@@H]1CN([C@@H](C)CO)C(=O)c2cccc(NS(=O)(=O)c3cn(C)cn3)c2O[C@H]1CN(C)CC1CCCCC1 | / | 0 | -2 | -4 | 33*
Cc1ccc(S(=O)(=O)Nc2ccc3c(c2)C(=O)N([C@H](C)CO)C[C@H](C)[C@@H](CN(C)S(=O)(=O)c2ccc(F)cc2)OCCCC[C@H](C)O3)cc1 | / | -1 | -2 | 1 | 3
O=S(=O)(c1ccccc1F)N1CC[C@@H]2[C@H]1c1cc(-c3ccccc3F)ccc1N[C@@H]2CO | / | 0 | 5 | 1 | 40*
O=C(C[C@H]1CC[C@H](NS(=O)(=O)c2cccc(F)c2)[C@@H](CO)O1)NCc1ccc2c(c1)OCO2 | / | 9 | 105* | 5 | -6
C[C@H](CO)N1C[C@H](C)[C@H](CN(C)Cc2ccc3c(c2)OCO3)OCCCC[C@H](C)Oc2ccc(N(C)C)cc2C1=O | / | 8 | 8 | -2 | -4
CC(=O)N(C)C[C@@H]1Oc2ncc(C#Cc3ccccc3F)cc2C(=O)N([C@H](C)CO)C[C@H]1C | / | 0 | -9 | -2 | -3
O=C(Cn1cnc2cc([N+](=O)[O-])ccc2c1=O)NCCc1ccc(F)cc1 | -7 | 0 | 2 | -5 | /
C[C@@H]1CCCCO[C@H](CN(C)C(=O)Nc2ccc3c(c2)OCO3)[C@@H](C)CN([C@H](C)CO)C(=O)c2cc(NS(=O)(=O)c3ccc(Cl)cc3)ccc2O1 | / | -7 | 2 | 3 | 25*
Nc1c(/C=C2/C=CC(=O)C(O)=C2)c(=O)nc2sc(CC(=O)N3CCCC3)nn12 | -3 | -2 | -2 | 29* | 6
CCOc1cccc(-c2cc(N3CCN(CCO)CC3)n3nccc3n2)c1 | -7 | 2 | 11 | -1 | -4
CN(C)CC#Cc1ccc([C@H]2[C@H]3CN(C(=O)c4cccnc4)CC(=O)N3[C@H]2CO)cc1 | / | 35* | 21 | 2 | -9
C[C@H](CO)N1C[C@H](C)[C@@H](CN(C)Cc2ccccc2)Oc2c(NS(=O)(=O)c3cn(C)cn3)cccc2C1=O | -7 | -1 | -2 | -7 | 30*!
